Measurements from ChEMBL document CHEMBL2424631, “The carbonate analogues of 5'-halogenated resiniferatoxin as TRPV1 ligands” (Eur J Med Chem, 2013).

Legend:
Format in all cases: cell-based
[1] = target: T1, Transient receptor potential cation channel subfamily V member 1 (Homo sapiens, UniProt Q8NER1); assay: Antagonist activity at human TRPV1 expressed in CHO cells assessed as inhibition of capsaicin-stimulated Ca2+ uptake
In short: (§1)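 Functional 45Ca2+ uptake assay in CHO cells heterologously expressing rat or human TRPV1. Agonism is reported as EC50, and as % of the capsaicin response. Antagonism is reported as Ki(ant) against capsaicin-stimulated 45Ca2+ uptake, and as % antagonism of that response. Ki and EC50 are mean ± SEM of three or more independent experiments.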

[2] = target: T1, Transient receptor potential cation channel subfamily V member 1; assay: Agonist activity at human TRPV1 expressed in CHO cells assessed as stimulation of Ca2+ uptake; in short: as §1
[3] = target: T1, Transient receptor potential cation channel subfamily V member 1; assay: Displacement of [3H]RTX from human TRPV1 expressed in CHO cells
In short: (§2)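 Competitive binding against [3H]RTX on rat or human TRPV1 heterologously expressed in CHO cells. Affinity is reported as Ki, as mean ± SEM of three or more independent experiments.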

[4] = target: T2, Transient receptor potential cation channel subfamily V member 1 (Rattus norvegicus, UniProt O35433); assay: Antagonist activity at rat TRPV1 expressed in CHO cells assessed as inhibition of capsaicin-stimulated Ca2+ uptake; in short: as §1
T2 sequence (O35433 whole entry): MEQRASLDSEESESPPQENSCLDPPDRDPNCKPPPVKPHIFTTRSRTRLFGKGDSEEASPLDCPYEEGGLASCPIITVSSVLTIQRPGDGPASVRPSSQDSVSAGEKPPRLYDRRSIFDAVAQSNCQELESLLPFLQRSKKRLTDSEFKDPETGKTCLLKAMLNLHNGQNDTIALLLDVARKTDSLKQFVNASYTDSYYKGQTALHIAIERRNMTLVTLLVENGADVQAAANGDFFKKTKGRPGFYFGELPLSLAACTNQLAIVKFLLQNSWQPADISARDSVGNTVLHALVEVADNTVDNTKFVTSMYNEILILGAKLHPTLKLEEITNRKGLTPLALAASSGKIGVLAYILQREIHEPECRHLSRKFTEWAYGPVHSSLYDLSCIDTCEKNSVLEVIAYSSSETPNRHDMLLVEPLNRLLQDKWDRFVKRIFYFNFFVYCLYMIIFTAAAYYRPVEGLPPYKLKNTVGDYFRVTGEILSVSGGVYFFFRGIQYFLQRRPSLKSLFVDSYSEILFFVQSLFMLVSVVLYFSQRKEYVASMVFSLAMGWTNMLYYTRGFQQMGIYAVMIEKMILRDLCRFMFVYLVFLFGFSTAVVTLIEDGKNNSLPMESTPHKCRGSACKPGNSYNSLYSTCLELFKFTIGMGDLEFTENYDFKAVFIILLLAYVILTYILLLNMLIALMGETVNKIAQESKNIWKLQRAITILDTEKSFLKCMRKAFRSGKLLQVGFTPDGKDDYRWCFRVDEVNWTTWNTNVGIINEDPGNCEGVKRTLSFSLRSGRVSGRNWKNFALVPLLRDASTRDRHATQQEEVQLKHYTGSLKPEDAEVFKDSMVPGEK

[5] = target: Transient receptor potential cation channel subfamily V member 1 (Rattus norvegicus) (UniProt O35433); assay: Agonist activity at rat TRPV1 expressed in CHO cells assessed as stimulation of Ca2+ uptake relative to capsaicin; in short: as §1
Sequence of Transient receptor potential cation channel subfamily V member 1 (Rattus norvegicus) (O35433 whole entry): as above

[6] = target: T2, Transient receptor potential cation channel subfamily V member 1; assay: Displacement of [3H]RTX from rat TRPV1 expressed in CHO cells; in short: as §2
[7] = target: Transient receptor potential cation channel subfamily V member 1 (Rattus norvegicus) (UniProt O35433); assay: Ratio of I-RTX Ki to compound Ki for rat TRPV1 expressed in CHO cells
[8] = target: T2, Transient receptor potential cation channel subfamily V member 1; assay: Agonist activity at rat TRPV1 expressed in CHO cells assessed as stimulation of Ca2+ uptake; in short: as §1
[9] = target: Transient receptor potential cation channel subfamily V member 1 (Rattus norvegicus) (UniProt O35433); assay: Partial antagonist activity at rat TRPV1 expressed in CHO cells assessed as inhibition of capsaicin-stimulated Ca2+ uptake measured as residual agonism; settings: concentration not given here; in short: as §1

T1 sequence (Q8NER1 whole entry): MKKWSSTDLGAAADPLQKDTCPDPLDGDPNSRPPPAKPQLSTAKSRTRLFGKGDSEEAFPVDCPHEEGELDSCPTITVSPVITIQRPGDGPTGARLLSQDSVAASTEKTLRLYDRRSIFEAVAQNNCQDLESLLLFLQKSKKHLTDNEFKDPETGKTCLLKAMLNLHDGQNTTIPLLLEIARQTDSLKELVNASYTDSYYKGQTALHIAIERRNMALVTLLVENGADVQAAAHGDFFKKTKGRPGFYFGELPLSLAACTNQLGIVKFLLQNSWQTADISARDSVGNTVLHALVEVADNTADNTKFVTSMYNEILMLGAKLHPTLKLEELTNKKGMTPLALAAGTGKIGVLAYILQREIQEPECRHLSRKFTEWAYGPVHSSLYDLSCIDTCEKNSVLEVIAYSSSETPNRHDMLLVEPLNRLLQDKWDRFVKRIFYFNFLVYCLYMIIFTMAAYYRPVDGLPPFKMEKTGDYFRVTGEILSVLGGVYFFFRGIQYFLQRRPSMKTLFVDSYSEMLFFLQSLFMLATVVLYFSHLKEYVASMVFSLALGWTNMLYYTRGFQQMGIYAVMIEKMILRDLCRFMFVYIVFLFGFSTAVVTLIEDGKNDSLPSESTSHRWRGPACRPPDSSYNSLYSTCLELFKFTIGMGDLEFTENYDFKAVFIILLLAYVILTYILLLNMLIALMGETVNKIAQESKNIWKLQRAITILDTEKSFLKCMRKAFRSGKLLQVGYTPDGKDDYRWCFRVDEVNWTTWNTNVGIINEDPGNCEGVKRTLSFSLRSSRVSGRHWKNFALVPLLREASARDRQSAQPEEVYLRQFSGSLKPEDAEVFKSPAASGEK

Q: Which results are given for `C=C(C)[C@]12C[C@@H](C)[C@@]34O[C@](Cc5ccccc5)(O[C@@H]1[C@@H]3C=C(COC(=O)Oc1cc(Cl)c(O)c(OC)c1)C[C@]1(O)C(=O)C(C)=C[C@@H]41)O2`?
A: Ki [1]: 451 nM; EC50 [2]: 183 nM; Ki [3]: 50 nM; Ki [4]: 21.3 nM; Activity [5]: 13%; Ki [6]: 1.64 nM

Q: What does the source list for `C=C(C)[C@]12C[C@@H](C)[C@@]34O[C@](Cc5ccccc5)(O[C@@H]1[C@@H]3C=C(COC(=O)Oc1cc(I)c(N)c(OC)c1)C[C@]1(O)C(=O)C(C)=C[C@@H]41)O2`?
A: Ki [1]: 1800 nM; Ki [3]: 990 nM; Ki [4]: 2.68 nM; Ki [6]: 3.01 nM

Q: Which EC50 [2] does the source give for `C=C(C)[C@]12C[C@@H](C)[C@@]34O[C@](Cc5ccccc5)(O[C@@H]1[C@@H]3C=C(COC(=O)Cc1ccc(O)c(OC)c1)C[C@]1(O)C(=O)C(C)=C[C@@H]41)O2` [RESINIFERATOXIN] here?
A: 0.92 nM

Q: What about the Ki [3] of the same compound?
A: 1.23 nM

Q: Which results are given for `C=C(C)[C@]12C[C@@H](C)[C@@]34O[C@](Cc5ccccc5)(O[C@@H]1[C@@H]3C=C(COC(=O)Oc1cc(I)c(O)c(OC)c1)C[C@]1(O)C(=O)C(C)=C[C@@H]41)O2`?
A: Ratio Ki [7]: 5; Ki [1]: 189 nM; Ki [3]: 49 nM; Ki [4]: 2.23 nM; Ki [6]: 1.66 nM

Q: What does the source list for `C=C(C)[C@]12C[C@@H](C)[C@@]34O[C@](Cc5ccccc5)(O[C@@H]1[C@@H]3C=C(COC(=O)Oc1cc(F)c(N)c(OC)c1)C[C@]1(O)C(=O)C(C)=C[C@@H]41)O2`?
A: EC50 [2]: 17.9 nM; Ki [3]: 830 nM; Activity [5]: 83%; EC50 [8]: 3.17 nM; Ki [6]: 2.21 nM

Q: Which results are given for `C=C(C)[C@]12C[C@@H](C)[C@@]34O[C@](Cc5ccccc5)(O[C@@H]1[C@@H]3C=C(COC(=O)Oc1cc(Cl)c(N)c(OC)c1)C[C@]1(O)C(=O)C(C)=C[C@@H]41)O2`?
A: Ratio Ki [7]: 5; Ki [1]: 1400 nM; Ki [3]: 330 nM; Ki [4]: 4.06 nM; Ki [6]: 2.5 nM

Q: Which results are given for `C=C(C)[C@]12C[C@@H](C)[C@@]34O[C@](Cc5ccccc5)(O[C@@H]1[C@@H]3C=C(COC(=O)Cc1cc(I)c(O)c(OC)c1)C[C@]1(O)C(=O)C(C)=C[C@@H]41)O2` [IODORESINIFERATOXIN]?
A: Ki [1]: 5.87 nM; Ki [3]: 11.8 nM

Q: Which results are given for `C=C(C)[C@]12C[C@@H](C)[C@@]34O[C@](Cc5ccccc5)(O[C@@H]1[C@@H]3C=C(COC(=O)Oc1ccc(NS(C)(=O)=O)c(OC)c1)C[C@]1(O)C(=O)C(C)=C[C@@H]41)O2`?
A: EC50 [2]: 16.5 nM; Ki [3]: 82 nM; Activity [5]: 89%; EC50 [8]: 4.62 nM; Ki [6]: 1.28 nM

Q: How did the Ratio Ki [7] turn out when `C=C(C)[C@]12C[C@@H](C)[C@@]34O[C@](Cc5ccccc5)(O[C@@H]1[C@@H]3C=C(COC(=O)Oc1cc(Br)c(N)c(OC)c1)C[C@]1(O)C(=O)C(C)=C[C@@H]41)O2` was run?
A: 5

Q: What about the Ki [1] of the same compound?
A: 666 nM

Q: And the Ki [3]?
A: 212 nM

Q: What about the Ki [4] of the same compound?
A: 2.46 nM

Q: What about the Ki [6] of the same compound?
A: 1.83 nM

Q: Which results are given for `C=C(C)[C@]12C[C@@H](C)[C@@]34O[C@](Cc5ccccc5)(O[C@@H]1[C@@H]3C=C(COC(=O)Oc1cc(F)c(O)c(OC)c1)C[C@]1(O)C(=O)C(C)=C[C@@H]41)O2`?
A: EC50 [2]: 16.3 nM; Ki [3]: 138 nM; EC50 [8]: 4.97 nM; Ki [6]: 1.17 nM

Q: For `C=C(C)[C@]12C[C@@H](C)[C@@]34O[C@](Cc5ccccc5)(O[C@@H]1[C@@H]3C=C(COC(=O)Oc1cc(Br)c(O)c(OC)c1)C[C@]1(O)C(=O)C(C)=C[C@@H]41)O2`, which Ratio Ki [7] is on record?
A: 2

Q: What about the inhibition [9] of the same compound?
A: 13%

Q: And the Ki [1]?
A: 512 nM

Q: What about the Ki [3] of the same compound?
A: 33.3 nM

Q: And the Ki [4]?
A: 5.2 nM

Q: And the Ki [6]?
A: 1.64 nM

Q: For `C=C(C)[C@]12C[C@@H](C)[C@@]34O[C@](Cc5ccccc5)(O[C@@H]1[C@@H]3C=C(COC(=O)Oc1ccc(N)c(OC)c1)C[C@]1(O)C(=O)C(C)=C[C@@H]41)O2`, which EC50 [2] is on record?
A: 6.28 nM

Q: What about the Ki [3] of the same compound?
A: 140 nM

Q: And the EC50 [8]?
A: 1.84 nM

Q: And the Ki [6]?
A: 0.58 nM
